Measured values taken from ChEMBL document CHEMBL1671805, “Biotin ergopeptide probes for dopamine receptors” (J Med Chem, 2011).
pKd: −log10 of the molar value. The source made the active and inactive calls. No cut-off for these calls is given here.

How the values were obtained:
[1] = molecular target: Cannabinoid receptor 1 (Homo sapiens) (UniProt P21554); experiment: Displacement of [3H]-CP55940 from CB1 receptor
Outline: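 Membranes in siliconated tubes were incubated with 0.5 nM [3H]-CP 55940 for 2 h at 22 C in Tris-HCl pH 7.4 with 10 mM MgCl2 and 1 mg/mL fatty acid-free BSA. BSA was also in the filter presoak and wash. Nonspecific binding was taken with 10 μM CP55940.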

[2] = molecular target: D(2) dopamine receptor (Homo sapiens) (UniProt P14416); experiment: Agonist activity at human dopamine D2 receptor expressed in CHO cells assessed as decrease of Akt phosphorylation at Ser473; assay type: functional, cell-based
Outline: (§1)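 Transiently transfected CHO cells (human D1R for D1 lines, D2R for D2 lines; 2 μg cDNA, PEI) were serum-starved 16 h. They were optionally pretreated 5 min with 5 or 50 μM antagonist (SCH23390 for D1R, raclopride for D2R), then given increasing ligand concentrations for 5 min. Lysates were western-blotted for phospho-ERK1/2 or P-Ser473Akt, normalized to total ERK. Mean ± SEM of four independent experiments.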

[3] = molecular target: D(2) dopamine receptor (Homo sapiens) (UniProt P14416); experiment: Agonist activity at human dopamine D2 receptor expressed in CHO cells assessed as increase of ERK1/2 phosphorylation in presence of raclopride; assay type: functional, cell-based; outline: as §1
D(3) dopamine receptor [4] = molecular target: T1, D(3) dopamine receptor (Homo sapiens, UniProt P35462); experiment: Displacement of [3H]-raclopride from human dopamine D3 receptor low binding affinity site expressed in CHO cells; assay type: cell-based
Outline: (§2)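 Membranes (0.5 mg prot/mL) from CHO cells transiently transfected with 2 μg human D3R cDNA were incubated with 4 nM [3H]-raclopride and increasing competitor for 2 h at 22 C in Tris-HCl pH 7.4 with 10 mM MgCl2. Nonspecific binding was taken with 10 μM raclopride. High- and low-affinity KD values came from a two-state dimer receptor model fit. Triplicate.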

[5] = molecular target: Histamine H3 receptor (Homo sapiens) (UniProt Q9Y5N1); experiment: Displacement of [3H]-RAMH from histamine H3 receptor
Outline: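 Membranes were incubated with 2.5 nM [3H]-RAMH for 2 h at 22 C in 50 mM Tris-HCl pH 7.4 with 10 mM MgCl2. Nonspecific binding was taken with 10 μM RAMH. Bound ligand was filtered and counted.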

[6] = molecular target: Somatostatin receptor type 5 (Homo sapiens) (UniProt P35346); experiment: Displacement of [125I]-Tyr11-somatostatin 14 from SST5 receptor
Outline: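 Membranes were incubated with 0.1 nM [125I]-Tyr11-somatostatin 14 for 3 h at 22 C in 50 mM Tris-HCl pH 7.4 with 10 mM MgCl2. Nonspecific binding was taken with 100 nM somatostatin. Bound ligand was separated by filtration and counted.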

[7] = Displacement of [3H]-SCH23390 from dopamine D1 receptor low binding affinity site in lamb brain striatum membranes at 25 uM; assay type: cell membranes, Ovis aries, Membrane
Outline: (§3)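 Lamb striatal membranes (0.5 mg prot/mL) in 50 mM Tris-HCl pH 7.4 with 10 mM MgCl2 were incubated 2 h at 22 C. Radioligand was 0.9 nM [3H]-SCH23390 (D1) or 0.7 nM [3H]-YM09151-2 (D2). Screens used 25 μM compound; competition used increasing concentrations. Nonspecific binding was taken with 10 μM SCH23390 (D1) or raclopride (D2). Bound ligand was filtered and counted. KD values came from a two-state dimer receptor model fit.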

D(3) dopamine receptor [8] = molecular target: T1, D(3) dopamine receptor; experiment: Displacement of [3H]-raclopride from human dopamine D3 receptor high binding affinity site expressed in CHO cells; assay type: cell-based; outline: as §2
[9] = molecular target: D(1A) dopamine receptor (Homo sapiens) (UniProt P21728); experiment: Agonist activity at human dopamine D1 receptor expressed in CHO cells assessed as decrease of Akt phosphorylation at Ser473 in presence of SCH23390; assay type: functional, cell-based; outline: as §1
[10] = Displacement of [3H]-YM09151-2 from dopamine D2 receptor low binding affinity site in lamb brain striatum membranes at 25 uM; assay type: cell membranes, Ovis aries, Membrane; outline: as §3
[11] = molecular target: D(2) dopamine receptor (Homo sapiens) (UniProt P14416); experiment: Agonist activity at human dopamine D2 receptor expressed in CHO cells assessed as increase of ERK1/2 phosphorylation; assay type: functional, cell-based; outline: as §1
[12] = molecular target: D(1A) dopamine receptor (Homo sapiens) (UniProt P21728); experiment: Agonist activity at human dopamine D1 receptor expressed in CHO cells assessed as increase of ERK1/2 phosphorylation in presence of SCH23390; assay type: functional, cell-based; outline: as §1
[13] = molecular target: Metabotropic glutamate receptor 1 (Homo sapiens) (UniProt Q13255); experiment: Displacement of [3H]-quisqualic acid from mGlu1 receptor
Outline: (§4)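 Membranes were incubated with 27 nM [3H]-quisqualic acid for 2 h at 22 C in 50 mM Tris-HCl pH 7.4 with 10 mM MgCl2. Nonspecific binding was taken with 10 μM quisqualic acid. Bound ligand was filtered and counted.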

[14] = molecular target: D(2) dopamine receptor (Homo sapiens) (UniProt P14416); experiment: Agonist activity at human dopamine D2 receptor expressed in CHO cells assessed as decrease of Akt phosphorylation at Ser473 in presence of raclopride; assay type: functional, cell-based; outline: as §1
[15] = Displacement of [3H]-SCH23390 from dopamine D1 receptor high binding affinity site in lamb brain striatum membranes at 25 uM; assay type: cell membranes, Ovis aries, Membrane; outline: as §3
[16] = molecular target: Metabotropic glutamate receptor 5 (Homo sapiens) (UniProt P41594); experiment: Displacement of [3H]-quisqualic acid from mGlu5 receptor; outline: as §4
[17] = Displacement of [3H]-YM09151-2 from dopamine D2 receptor high binding affinity site in lamb brain striatum membranes at 25 uM; assay type: cell membranes, Ovis aries, Membrane; outline: as §3
[18] = molecular target: D(1A) dopamine receptor (Homo sapiens) (UniProt P21728); experiment: Agonist activity at human dopamine D1 receptor expressed in CHO cells assessed as increase of ERK1/2 phosphorylation; assay type: functional, cell-based; outline: as §1
[19] = molecular target: D(1A) dopamine receptor (Homo sapiens) (UniProt P21728); experiment: Agonist activity at human dopamine D1 receptor expressed in CHO cells assessed as decrease of Akt phosphorylation at Ser473; assay type: functional, cell-based; outline: as §1

D(2) dopamine receptor (Homo sapiens), sequence (P14416 whole entry): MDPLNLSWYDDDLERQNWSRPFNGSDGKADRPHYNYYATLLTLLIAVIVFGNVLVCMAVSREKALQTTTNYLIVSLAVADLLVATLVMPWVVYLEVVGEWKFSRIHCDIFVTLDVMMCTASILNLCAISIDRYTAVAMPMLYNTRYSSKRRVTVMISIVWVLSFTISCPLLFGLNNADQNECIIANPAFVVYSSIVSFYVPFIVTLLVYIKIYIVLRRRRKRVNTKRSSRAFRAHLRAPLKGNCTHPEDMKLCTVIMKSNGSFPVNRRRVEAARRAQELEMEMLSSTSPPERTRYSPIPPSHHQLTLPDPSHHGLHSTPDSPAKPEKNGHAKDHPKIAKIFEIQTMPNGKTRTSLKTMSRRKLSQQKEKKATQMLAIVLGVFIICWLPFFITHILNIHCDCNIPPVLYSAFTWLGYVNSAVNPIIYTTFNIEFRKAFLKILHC
D(1A) dopamine receptor (Homo sapiens), sequence (P21728 whole entry): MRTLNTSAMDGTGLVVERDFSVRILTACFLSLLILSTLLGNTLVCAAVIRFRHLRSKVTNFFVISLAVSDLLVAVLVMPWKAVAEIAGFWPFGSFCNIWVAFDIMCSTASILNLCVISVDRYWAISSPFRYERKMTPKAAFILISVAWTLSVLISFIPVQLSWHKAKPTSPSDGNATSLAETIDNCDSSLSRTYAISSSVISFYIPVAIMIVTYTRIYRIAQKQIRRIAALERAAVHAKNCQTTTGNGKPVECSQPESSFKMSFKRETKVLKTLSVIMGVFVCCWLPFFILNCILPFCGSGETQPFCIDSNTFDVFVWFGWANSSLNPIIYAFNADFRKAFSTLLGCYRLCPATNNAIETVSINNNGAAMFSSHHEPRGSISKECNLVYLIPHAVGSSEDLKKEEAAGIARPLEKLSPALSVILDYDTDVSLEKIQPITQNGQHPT
T1 sequence (P35462 whole entry): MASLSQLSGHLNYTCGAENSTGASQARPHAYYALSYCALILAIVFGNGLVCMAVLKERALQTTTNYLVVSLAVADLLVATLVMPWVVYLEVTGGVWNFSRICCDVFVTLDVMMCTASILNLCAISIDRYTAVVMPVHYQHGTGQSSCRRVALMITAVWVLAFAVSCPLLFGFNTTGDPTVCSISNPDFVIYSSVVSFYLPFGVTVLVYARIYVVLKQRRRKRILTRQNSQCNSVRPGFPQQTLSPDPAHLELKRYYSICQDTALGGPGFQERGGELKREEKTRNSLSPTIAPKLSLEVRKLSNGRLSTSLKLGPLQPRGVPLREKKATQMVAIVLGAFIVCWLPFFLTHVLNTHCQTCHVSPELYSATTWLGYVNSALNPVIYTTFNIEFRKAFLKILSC
Somatostatin receptor type 5 (Homo sapiens), sequence (P35346 whole entry): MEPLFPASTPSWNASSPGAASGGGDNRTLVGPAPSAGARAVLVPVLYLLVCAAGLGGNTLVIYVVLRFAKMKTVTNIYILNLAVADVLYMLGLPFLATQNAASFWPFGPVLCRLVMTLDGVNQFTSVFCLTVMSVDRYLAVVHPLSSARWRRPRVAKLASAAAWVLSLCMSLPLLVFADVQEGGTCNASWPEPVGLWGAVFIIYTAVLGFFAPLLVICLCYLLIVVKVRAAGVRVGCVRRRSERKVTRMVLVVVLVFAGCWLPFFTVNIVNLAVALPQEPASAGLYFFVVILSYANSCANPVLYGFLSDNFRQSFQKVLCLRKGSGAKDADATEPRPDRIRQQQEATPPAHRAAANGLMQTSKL
Histamine H3 receptor (Homo sapiens), sequence (Q9Y5N1 whole entry): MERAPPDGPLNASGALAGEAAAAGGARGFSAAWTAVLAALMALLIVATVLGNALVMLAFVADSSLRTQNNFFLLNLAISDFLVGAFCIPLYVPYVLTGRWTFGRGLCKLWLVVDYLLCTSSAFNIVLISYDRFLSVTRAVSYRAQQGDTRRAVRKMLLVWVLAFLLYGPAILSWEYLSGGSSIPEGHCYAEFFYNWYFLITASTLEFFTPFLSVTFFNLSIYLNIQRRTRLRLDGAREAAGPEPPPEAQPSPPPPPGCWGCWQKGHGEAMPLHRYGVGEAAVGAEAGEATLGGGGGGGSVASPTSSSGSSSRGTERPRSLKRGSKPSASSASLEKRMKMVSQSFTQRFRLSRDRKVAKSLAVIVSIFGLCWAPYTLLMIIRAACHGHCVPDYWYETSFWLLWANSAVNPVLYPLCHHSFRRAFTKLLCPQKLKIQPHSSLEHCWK
Metabotropic glutamate receptor 1 (Homo sapiens), sequence (Q13255 19-1194 limits assumed): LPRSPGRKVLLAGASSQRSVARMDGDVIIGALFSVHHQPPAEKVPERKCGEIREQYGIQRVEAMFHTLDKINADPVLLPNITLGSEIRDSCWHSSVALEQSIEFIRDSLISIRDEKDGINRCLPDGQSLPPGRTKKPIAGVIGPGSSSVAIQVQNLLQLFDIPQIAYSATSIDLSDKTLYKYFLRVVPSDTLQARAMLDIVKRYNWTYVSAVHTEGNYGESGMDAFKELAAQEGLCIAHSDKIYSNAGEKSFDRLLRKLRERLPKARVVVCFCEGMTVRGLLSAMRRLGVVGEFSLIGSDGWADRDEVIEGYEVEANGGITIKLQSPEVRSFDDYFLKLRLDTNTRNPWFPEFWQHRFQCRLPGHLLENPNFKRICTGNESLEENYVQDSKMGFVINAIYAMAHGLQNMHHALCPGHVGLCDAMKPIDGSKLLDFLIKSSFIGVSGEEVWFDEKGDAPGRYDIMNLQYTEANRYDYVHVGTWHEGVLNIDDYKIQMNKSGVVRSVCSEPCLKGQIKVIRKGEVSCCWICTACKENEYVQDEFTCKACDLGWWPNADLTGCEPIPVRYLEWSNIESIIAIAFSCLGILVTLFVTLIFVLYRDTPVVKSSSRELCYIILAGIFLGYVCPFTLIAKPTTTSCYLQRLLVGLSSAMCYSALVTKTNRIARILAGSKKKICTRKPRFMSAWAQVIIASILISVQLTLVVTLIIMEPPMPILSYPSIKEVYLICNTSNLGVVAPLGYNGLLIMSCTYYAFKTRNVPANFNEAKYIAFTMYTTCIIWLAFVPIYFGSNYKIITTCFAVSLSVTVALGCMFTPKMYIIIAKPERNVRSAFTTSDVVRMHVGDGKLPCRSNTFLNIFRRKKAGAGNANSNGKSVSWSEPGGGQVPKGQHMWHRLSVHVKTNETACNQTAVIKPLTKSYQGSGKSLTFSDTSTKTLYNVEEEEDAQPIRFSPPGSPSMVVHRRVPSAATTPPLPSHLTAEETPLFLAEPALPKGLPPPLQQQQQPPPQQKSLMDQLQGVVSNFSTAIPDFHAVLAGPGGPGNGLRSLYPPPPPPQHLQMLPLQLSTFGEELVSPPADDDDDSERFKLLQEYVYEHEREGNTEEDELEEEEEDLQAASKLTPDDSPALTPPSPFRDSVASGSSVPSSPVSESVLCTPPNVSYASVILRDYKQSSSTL
Cannabinoid receptor 1 (Homo sapiens), sequence (P21554 whole entry): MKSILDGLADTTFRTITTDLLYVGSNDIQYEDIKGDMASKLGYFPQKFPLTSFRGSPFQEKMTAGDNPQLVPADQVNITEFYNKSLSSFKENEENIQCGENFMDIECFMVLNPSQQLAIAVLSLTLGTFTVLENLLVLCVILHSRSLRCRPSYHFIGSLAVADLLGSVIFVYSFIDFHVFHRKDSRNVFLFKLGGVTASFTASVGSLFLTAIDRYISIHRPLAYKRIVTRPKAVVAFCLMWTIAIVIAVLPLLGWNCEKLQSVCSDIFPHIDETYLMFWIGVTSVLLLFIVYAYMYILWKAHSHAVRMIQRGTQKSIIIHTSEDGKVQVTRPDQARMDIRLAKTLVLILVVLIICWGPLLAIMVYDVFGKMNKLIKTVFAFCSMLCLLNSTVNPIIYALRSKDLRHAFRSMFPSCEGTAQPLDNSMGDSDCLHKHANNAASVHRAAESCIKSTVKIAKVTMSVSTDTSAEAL
Metabotropic glutamate receptor 5 (Homo sapiens), sequence (P41594 21-1212 limits assumed): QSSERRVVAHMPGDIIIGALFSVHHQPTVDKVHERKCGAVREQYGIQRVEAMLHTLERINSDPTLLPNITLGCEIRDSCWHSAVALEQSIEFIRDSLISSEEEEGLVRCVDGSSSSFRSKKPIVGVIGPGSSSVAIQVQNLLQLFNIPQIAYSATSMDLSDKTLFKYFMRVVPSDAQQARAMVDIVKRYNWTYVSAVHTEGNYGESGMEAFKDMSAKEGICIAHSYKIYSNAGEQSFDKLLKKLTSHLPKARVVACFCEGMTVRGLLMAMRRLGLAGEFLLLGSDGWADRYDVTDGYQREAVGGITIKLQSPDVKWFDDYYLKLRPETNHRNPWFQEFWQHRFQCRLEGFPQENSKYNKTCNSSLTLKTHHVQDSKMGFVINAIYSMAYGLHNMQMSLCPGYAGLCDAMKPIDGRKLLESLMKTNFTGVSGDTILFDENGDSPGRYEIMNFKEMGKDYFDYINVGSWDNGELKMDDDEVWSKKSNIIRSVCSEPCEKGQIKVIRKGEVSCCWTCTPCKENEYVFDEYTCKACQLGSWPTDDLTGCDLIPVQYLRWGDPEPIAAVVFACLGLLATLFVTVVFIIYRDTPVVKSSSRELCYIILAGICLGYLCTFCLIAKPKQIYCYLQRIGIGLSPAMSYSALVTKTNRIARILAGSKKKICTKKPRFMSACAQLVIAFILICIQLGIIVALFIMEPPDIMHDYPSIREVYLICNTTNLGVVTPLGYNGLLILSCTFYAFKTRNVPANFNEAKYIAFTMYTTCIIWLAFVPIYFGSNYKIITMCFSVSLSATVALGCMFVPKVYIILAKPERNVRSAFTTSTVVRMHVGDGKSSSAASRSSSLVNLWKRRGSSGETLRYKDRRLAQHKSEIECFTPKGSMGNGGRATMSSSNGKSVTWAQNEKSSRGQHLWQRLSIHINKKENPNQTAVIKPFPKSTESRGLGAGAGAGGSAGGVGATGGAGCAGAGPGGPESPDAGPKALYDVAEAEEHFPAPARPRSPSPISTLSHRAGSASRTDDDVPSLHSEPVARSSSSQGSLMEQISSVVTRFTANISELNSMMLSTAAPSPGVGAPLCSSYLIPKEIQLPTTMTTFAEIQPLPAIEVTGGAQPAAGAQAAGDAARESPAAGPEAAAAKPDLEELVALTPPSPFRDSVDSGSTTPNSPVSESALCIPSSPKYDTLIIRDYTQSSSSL

Activity [1]: inactive | Activity [2]: Dose-dependent effect | Activity [3]: inactive | pKd (D(3) dopamine receptor [4]): 7.03 | Activity [5]: inactive | Activity [6]: inactive | pKd [7]: 5.82 | pKd (D(3) dopamine receptor [8]): 7.64 | Activity [9]: inactive | pKd [10]: 5.05 | Activity [11]: Dose-dependent effect | Activity [12]: inactive | Activity [13]: inactive | Activity [14]: inactive | pKd [15]: 7.25 | Activity [16]: inactive | pKd [17]: 7.77 | Activity [18]: Dose-dependent effect | Activity [19]: Dose-dependent effect
Structure (SMILES): CN1C[C@H](C(=O)N[C@@H](Cc2ccc([N+](=O)[O-])cc2)C(=O)N[C@@H](Cc2ccc(F)cc2)C(=O)N2CCCC(C(=O)NCCCCCC(=O)NCCCC[C@H](NC(=O)CCCC[C@H]3SC[C@H]4NC(=O)N[C@H]43)C(N)=O)C2)C=C2c3cccc4[nH]cc(c34)C[C@H]21 (some centres undefined)
